Experimental data gathered from unrelated publications.
Each line is one published result; the experiments were not run side by side.
AGTR2: Type-2 angiotensin II receptor (AGTR2, Homo sapiens, UniProt P50052)
Adora2a: Adenosine receptor A2a (Adora2a, Rattus norvegicus, UniProt P30543)
DRD1: D(1A) dopamine receptor (DRD1, Homo sapiens, UniProt P21728)
Urease: Urease (Canavalia ensiformis, UniProt P07374)

Compound | target | assay | test system | conditions | Ki [nM]
CCC(C)[C@H](NC(=O)c1ccc(C)c(C(=O)N(Cc2ccccc2)Cc2ccccc2)c1)C(=O)O (stereo in doubt) | AGTR2 | ligand displacement in cells, radioligand |  |  | 2500
COc1cccc(-c2c(C#N)c(N)nc(SCC(N)=O)c2C#N)c1 | Adora2a | ligand displacement, radioligand |  | cell membranes | 1200
CCC(C)[C@H](NC(=O)c1ccc(C(=O)N(Cc2ccccc2)Cc2ccccc2)cc1)C(=O)O (stereo in doubt) | AGTR2 | ligand displacement in cells, radioligand |  |  | 35000
CC(C)CC(C)N1CCCn2c1nc1c2c(=O)n(C)c(=O)n1C (stereo not shown) | Adora2a | ligand displacement, radioligand |  | cell membranes | 5370
CCc1ccc(C(=O)N[C@H](C(=O)O)C(C)CC)cc1C(=O)N(C)Cc1ccccc1 (stereo in doubt) | AGTR2 | ligand displacement in cells, radioligand |  |  | 16000
N#Cc1c(N)nc(SCC(N)=O)c(C#N)c1-c1ccc(O)cc1 | Adora2a | ligand displacement, radioligand |  | cell membranes | 338
COc1ccccc1N1CCN(CCCCN2CCc3ccccc3C2=O)CC1 | DRD1 | cell-free assay, radioligand |  |  | 1620
CC(C)N1CCCn2c1nc1c2c(=O)n(C)c(=O)n1C | Adora2a | ligand displacement, radioligand |  | cell membranes | 4950
Cc1cc(C)c2c(c1)[C@@H](N(Cc1cc(C(F)(F)F)cc(C(F)(F)F)c1)c1nnn(C)n1)CCCN2C[C@H]1CC[C@H](C(=O)O)CC1 | Cytochrome P450 2B6 (CYP2B6, Homo sapiens, UniProt P20813) | enzyme activity, inhibitor | human, liver microsomes | pH 7.4 | 6300
COc1ccc(-c2c(C#N)c(N)nc3sc(C(N)=O)c(N)c23)cc1 | Adora2a | ligand displacement, radioligand |  | cell membranes | 561
CCCCN1CCCn2c1nc1c2c(=O)n(C)c(=O)n1C | Adora2a | ligand displacement, radioligand |  | cell membranes | 1750
Cc1nc2cc(OCCCCN3CCN(c4cccc(Cl)c4Cl)CC3)ccc2s1 | Sodium-dependent serotonin transporter (SLC6A4, Homo sapiens, UniProt P31645) | ligand displacement, radioligand |  |  | 340
CCC(C)[C@H](NC(=O)c1ccc(C)c(C(=O)N(CC)Cc2ccccc2)c1)C(=O)O (stereo in doubt) | AGTR2 | ligand displacement in cells, radioligand |  |  | 3400
N#Cc1c(N)nc2sc(C(N)=O)c(N)c2c1-c1ccc2c(c1)OCO2 | Adora2a | ligand displacement, radioligand |  | cell membranes | 1060
CC1Cc2ccccc2N1C(=O)NCCCCN(C)[C@@H]1Cc2cccc3[nH]c(=O)n(c23)C1 (mixture of isomers) | DRD1 | ligand displacement, radioligand |  |  | > 10000
CCCCN1CCCn2c1nc1c2c(=O)n(CCC)c(=O)n1CCC | Adora2a | ligand displacement, radioligand |  | cell membranes | 300
CCC(C)[C@H](NC(=O)c1cccc(C(=O)N(Cc2ccccc2)Cc2ccccc2)c1)C(=O)O (stereo in doubt) | AGTR2 | ligand displacement in cells, radioligand |  |  | 7500
CCCCCCN1CCCn2c1nc1c2c(=O)n(C)c(=O)n1C | Adora2a | ligand displacement, radioligand |  | cell membranes | 820
CCC(C)[C@H](NC(=O)c1ccc(C)c(C(=O)N(CC)CC)c1)C(=O)O (stereo in doubt) | AGTR2 | ligand displacement in cells, radioligand |  |  | 2400
N#Cc1c(N)nc(SCC(N)=O)c(C#N)c1-c1ccc2c(c1)OCO2 | Adora2a | ligand displacement, radioligand |  | cell membranes | 429
CC(=O)NO | Urease | enzyme activity, inhibitor |  |  | 18100
CN1CCCn2c1nc1c2c(=O)n(C)c(=O)n1C | Adora2a | ligand displacement, radioligand |  | cell membranes | 4300
Oc1ccccc1OCc1nn2c(-c3cccc(Br)c3)nnc2s1 | Urease | enzyme activity, inhibitor |  |  | 2250
CCc1ccc(C(=O)N[C@H](C(=O)O)C(C)CC)cc1C(=O)N(CC)CC (stereo in doubt) | AGTR2 | ligand displacement in cells, radioligand |  |  | 10000
C=CCN1CCCn2c1nc1c2c(=O)n(C)c(=O)n1C | Adora2a | ligand displacement, radioligand |  | cell membranes | 2620
